Assays:
[1] = Antileukemic activity against Murine P388 lymphocytic leukemia, body weight difference of the test animals compared to control group B animals at a dose of 12.5 mg/kg; assay type: functional, Mus musculus; set-up: unit not given here
How it was run: (§1)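 CD2F1 mice implanted intraperitoneally with ascitic fluid carrying ca. 1×10^6 P388 cells, under the NCI protocol. Dosing was intraperitoneal, starting 24 h after inoculation, then every 24 h for five doses in total. The body weight difference of treated mice is taken against untreated controls. Toxicity day survivors are the mice alive at day five out of those tested.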

[2] = Antileukemic activity against Murine P388 lymphocytic leukemia, body weight difference of the test animals compared to control group B animals at a dose of 25 mg/kg; assay type: functional, Mus musculus; set-up: unit not given here; how it was run: as §1
[3] = Antileukemic activity against Murine P388 lymphocytic leukemia, body weight difference of the test animals compared to control group B animals at a dose of 6.25 mg/kg; assay type: functional, Mus musculus; how it was run: as §1
[4] = Antileukemic activity against Murine P388 lymphocytic leukemia, body weight difference of the test animals compared to control group C animals at a dose of 100 mg/kg; assay type: functional, Mus musculus; set-up: unit not given here; how it was run: as §1
[5] = Antileukemic activity against Murine P388 lymphocytic leukemia, body weight difference of the test animals compared to control group C animals at a dose of 25 mg/kg; assay type: functional, Mus musculus; how it was run: as §1
[6] = Antileukemic activity against Murine P388 lymphocytic leukemia, body weight difference of the test animals compared to control group C animals at a dose of 50 mg/kg; assay type: functional, Mus musculus; set-up: unit not given here; how it was run: as §1
[7] = Antileukemic activity against Murine P388 lymphocytic leukemia, body weight difference of the test animals compared to control group A animals at a dose of 100 mg/kg; assay type: functional, Mus musculus; set-up: unit not given here; how it was run: as §1
[8] = Antileukemic activity against Murine P388 lymphocytic leukemia, body weight difference of the test animals compared to control group A animals at a dose of 12.5 mg/kg; assay type: functional, Mus musculus; how it was run: as §1
[9] = Toxicity day survivors expressed as number of animals that survived to day five/ number of test animals under control group A at a dose of 50 mg/kg; 6 survived out of 6; assay type: functional, Mus musculus
[10] = Toxicity day survivors expressed as number of animals that survived to day five/ number of test animals under control group B at a dose of 100 mg/kg; 6 survived out of 6; assay type: functional, Mus musculus
[11] = Toxicity day survivors expressed as number of animals that survived to day five/ number of test animals under control group B at a dose of 12.5 mg/kg; 6 survived out of 6; assay type: functional, Mus musculus
[12] = Antileukemic activity against Murine P388 lymphocytic leukemia and toxicity day survivors expressed as number of animals that survived to day five/ number of test animals under control group B at a dose of 6.25 mg/kg; 6 survived out of 6; assay type: functional, Mus musculus
[13] = Antileukemic activity against Murine P388 lymphocytic leukemia and toxicity day survivors expressed as number of animals that survived to day five/ number of test animals under control group C at a dose of 50 mg/kg; 6 survived out of 6; assay type: functional, Mus musculus
[14] = Toxicity day survivors expressed as number of animals that survived to day five/ number of test animals under control group A at a dose of 12.5 mg/kg; 6 survived out of 6; assay type: functional, Mus musculus
[15] = Toxicity day survivors expressed as number of animals that survived to day five/ number of test animals under control group A at a dose of 25 mg/kg; 6 survived out of 6; assay type: functional, Mus musculus
[16] = Percent increase in life span of test animals compared to untreated tumor-bearing control group C animals at a dose of 100 mg/kg; assay type: functional; conditions: Mus musculus
[17] = Percent increase in life span of test animals compared to untreated tumor-bearing control group C animals at a dose of 12.5 mg/kg; assay type: functional; conditions: Mus musculus
[18] = Log cell population relative to cell population at the beginning of treatment compared to control group C at a dose of 100 mg/kg; assay type: functional, Mus musculus
[19] = Antileukemic activity against Murine P388 lymphocytic leukemia and toxicity day survivors expressed as number of animals that survived to day five/ number of test animals under control group B at a dose of 25 mg/kg; 6 survived out of 6; assay type: functional, Mus musculus
[20] = Percent increase in life span of test animals compared to untreated tumor-bearing control group C animals at a dose of 25 mg/kg; assay type: functional; conditions: Mus musculus
[21] = Percent increase in life span of test animals compared to untreated tumor-bearing control group C animals at a dose of 50 mg/kg; assay type: functional; conditions: Mus musculus
[22] = Percent increase in life span of test animals compared to untreated tumor-bearing control group C animals at a dose of 6.25 mg/kg; assay type: functional; conditions: Mus musculus
[23] = Toxicity day survivors expressed as number of animals that survived to day five/ number of test animals under control group B at a dose of 50 mg/kg; 6 survived out of 6; assay type: functional, Mus musculus
[24] = Toxicity day survivors expressed as number of animals that survived to day five/ number of test animals under control group C at a dose of 100 mg/kg; 6 survived out of 6; assay type: functional, Mus musculus
[25] = Toxicity day survivors expressed as number of animals that survived to day five/ number of test animals under control group C at a dose of 25 mg/kg; 6 survived out of 6; assay type: functional, Mus musculus
[26] = Toxicity day survivors expressed as number of animals that survived to day five/ number of test animals under control group C at a dose of 6.25 mg/kg; 6 survived out of 6; assay type: functional, Mus musculus
[27] = Percent increase in life span of test animals compared to untreated tumor-bearing control group A animals at a dose of 100 mg/kg; assay type: functional; conditions: Mus musculus
[28] = Percent increase in life span of test animals compared to untreated tumor-bearing control group A animals at a dose of 6.25 mg/kg; assay type: functional; conditions: Mus musculus
P388 [29] = experiment: Percent increase in life span of test animals compared to untreated tumor-bearing control group B animals at a dose of 50 mg/kg; assay type: functional; conditions: Mus musculus
[30] = Log cell population relative to cell population at the beginning of treatment compared to control group A at a dose of 100 mg/kg; assay type: functional, Mus musculus
P388 [31] = experiment: Log cell population relative to cell population at the beginning of treatment compared to control group A at a dose of 12.5 mg/kg; assay type: functional, Mus musculus
P388 [32] = experiment: Log cell population relative to cell population at the beginning of treatment compared to control group A at a dose of 25 mg/kg; assay type: functional, Mus musculus
P388 [33] = experiment: Log cell population relative to cell population at the beginning of treatment compared to control group A at a dose of 50 mg/kg; assay type: functional, Mus musculus
P388 [34] = experiment: Log cell population relative to cell population at the beginning of treatment compared to control group B at a dose of 12.5 mg/kg; assay type: functional, Mus musculus
P388 [35] = experiment: Log cell population relative to cell population at the beginning of treatment compared to control group B at a dose of 25 mg/kg; assay type: functional, Mus musculus
P388 [36] = experiment: Log cell population relative to cell population at the beginning of treatment compared to control group B at a dose of 50 mg/kg; assay type: functional, Mus musculus
P388 [37] = experiment: Log cell population relative to cell population at the beginning of treatment compared to control group C at a dose of 12.5 mg/kg; assay type: functional, Mus musculus
P388 [38] = experiment: Log cell population relative to cell population at the beginning of treatment compared to control group C at a dose of 50 mg/kg; assay type: functional, Mus musculus
P388 [39] = experiment: Log cell population relative to cell population at the beginning of treatment compared to control group C at a dose of 6.25 mg/kg; assay type: functional, Mus musculus

CC(C)NC(=O)OCc1c(COC(=O)NC(C)C)c(-c2ccc(Cl)c(Cl)c2)n2c1CCC2
BWD [1]: -1.9 | BWD [2]: -2.2 | BWD [3]: -0.5 | BWD [4]: -2.6 | BWD [5]: -1.4 | BWD [6]: -1.8 | BWD [7]: -4.2 | BWD [8]: -0.6 | TDS [9]: 6 | TDS [10]: 6 | TDS [11]: 6 | TDS [12]: 6 | TDS [13]: 6 | TDS [14]: 6 | TDS [15]: 6 | ILS at 100 mg/kg [16]: 123% | ILS at 12.5 mg/kg [17]: 32% | KE [18]: >6.68 | TDS [19]: 6 | ILS at 25 mg/kg [20]: 55% | ILS at 50 mg/kg [21]: 96% | ILS at 6.25 mg/kg [22]: 26% | TDS [23]: 6 | TDS [24]: 6 | TDS [25]: 6 | TDS [26]: 6 | ILS at 100 mg/kg [27]: 48% | ILS at 6.25 mg/kg [28]: 51% | ILS at 50 mg/kg (P388 [29]): 95% | KE [30]: 0.8 | KE (P388 [31]): 1.4 | KE (P388 [32]): 2.81 | KE (P388 [33]): 4.35 | KE (P388 [34]): 1.08 | KE (P388 [35]): 3.01 | KE (P388 [36]): 5.71 | KE (P388 [37]): -0.07 | KE (P388 [38]): 5.27 | KE (P388 [39]): -0.55
